From ChEMBL document CHEMBL1149101, “New antibacterial agents derived from the DNA gyrase inhibitor cyclothialidine” (J Med Chem, 2004)
≈ marks a conversion by molar mass, not a printed value.

Tests used:
Micrococcus luteus = experiment: Minimum inhibitory concentration against Micrococcus luteus ATCC 8340; assay type: functional
Summary of the method: (§1)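 Agar dilution per NCCLS in BB2 agar + 1% Isovitalex + 7.5% sheep blood + menadione, compound added to melted medium at 50 °C. About 10⁴ CFU/spot from diluted overnight cultures, multipoint-inoculated.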

[1] = target: DNA gyrase (Escherichia coli) (UniProt P0AES6+P0AES4)
Staphylococcus aureus [2] = experiment: Minimum inhibitory concentration against Staphylococcus aureus; assay type: functional
[3] = Range for minimum inhibitory concentration against Staphylococcus aureus; 0.5->[…]; assay type: functional
Neisseria meningitidis = experiment: Minimum inhibitory concentration against Neisseria meningitides 69480; assay type: functional; summary of the method: as §1
Staphylococcus aureus [4] = experiment: Minimum inhibitory concentration against Staphylococcus aureus Smith; assay type: functional
Summary of the method: (§2)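 NCCLS agar dilution on Mueller–Hinton agar, compound incorporated into melted medium at 50 °C. Inoculum about 10⁴ CFU/spot from diluted overnight cultures, multipoint-applied.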

Staphylococcus aureus [5] = experiment: Minimum inhibitory concentration against Staphylococcus aureus ATCC 25923; assay type: functional; summary of the method: as §2
Streptococcus pyogenes = experiment: Minimum inhibitory concentration against Streptococcus pyogenes b15; conditions: Streptococcus pyogenes; read-out: MIC
Staphylococcus aureus [6] = experiment: Minimum inhibitory concentration against Staphylococcus aureus 887; assay type: functional; summary of the method: as §1
[7] = system: Staphylococcus epidermidis; experiment: Minimum inhibitory concentration against Staphylococcus epidermidis 16/2; assay type: functional; summary of the method: as §2
[8] = system: Stenotrophomonas maltophilia; experiment: Minimum inhibitory concentration against Xanthomonas maltophilia AC739; assay type: functional; summary of the method: as §2
Escherichia coli = experiment: Minimum inhibitory concentration against Escherichia coli 25922; assay type: functional; summary of the method: as §2
Enterococcus faecalis = experiment: Minimum inhibitory concentration against Enterococcus faecalis 6; assay type: functional; summary of the method: as §2
[9] = Staphylococcus aureus, read-out: MIC
[10] = Staphylococcus aureus, ATCC 25923, read-out: MIC

## Cc1c(O)cc(O)c2c1C(=O)OCC(NC(=O)OC(C)(C)C)C(=O)NCCSC2 (stereo unspecified)
Micrococcus luteus
  MIC: 32 µg/mL (≈ 75 µM)
[1]
  MNEC: 1 µg/mL

## CC[C@H]1OC(=O)[C@H](C)[C@@H](O[C@H]2C[C@@](C)(OC)[C@@H](O)[C@H](C)O2)[C@H](C)[C@@H](O[C@@H]2O[C@H](C)C[C@H](N(C)C)[C@H]2O)[C@](C)(O)C[C@@H](C)C(=O)[C@H](C)[C@@H](O)[C@]1(C)O [ERYTHROMYCIN]
Staphylococcus aureus [2]
  MIC50: > 16 µg/mL
  MIC90: > 16 µg/mL
[3]
  Range: 16 µg/mL

## COC(=O)[C@@H]1CSCc2c(O)ccc(C)c2C(=O)OCC(NC(=O)OC(C)(C)C)C(=O)N1 (stereo partly specified)
Micrococcus luteus
  MIC: 32 µg/mL (≈ 68.3 µM)
[1]
  MNEC: 1 µg/mL

## COC(=O)[C@@H]1CSCc2ccccc2C(=O)OCC(NC(=O)OC(C)(C)C)C(=O)N1 (stereo partly specified)
[1]
  MNEC: > 1 µg/mL

## COC(=O)[C@@H]1CSCc2c(O)cc(O)c(C)c2C(=O)OCCC(=O)N1
Micrococcus luteus
  MIC: 16 µg/mL (≈ 43.3 µM)
[1]
  MNEC: 0.25 µg/mL
Neisseria meningitidis
  MIC: 32 µg/mL (≈ 86.6 µM)

## COC(=O)[C@@H]1CSCc2c(O)cc(OC)c(C)c2C(=O)OCCCCC/C(S)=N/1
Staphylococcus aureus [4]; [9]
  MIC: 16 µg/mL (≈ 36.2 µM)
Staphylococcus aureus [5]; [10]
  MIC: 32 µg/mL (≈ 72.5 µM)
[1]
  MNEC: 0.5 µg/mL

## COc1cc(O)c2c(c1C)C(=O)OC[C@H](NC(=O)OC(C)(C)C)C(=O)N[C@H](C(=O)O)CSC2
Micrococcus luteus
  MIC: > 64 µg/mL
Streptococcus pyogenes
  MIC: > 64 µg/mL
[1]
  MNEC: 10 µg/mL
Staphylococcus aureus [6]
  MIC: > 64 µg/mL

## COC(=O)[C@@H]1CSCc2c(O)cc(O)c(C)c2C(=O)OCC(NC(=O)[C@H]2C(O)CCN2C(=O)OC(C)(C)C)C(=O)N1 (stereo partly specified)
Micrococcus luteus
  MIC: 128 µg/mL (≈ 214 µM)
[1]
  MNEC: 1 µg/mL
Staphylococcus aureus [6]
  MIC: > 64 µg/mL

## COC(=O)[C@@H]1CSCc2c(O)cc(OC)c(C)c2C(=O)OCCCCCCC(=O)N1
Staphylococcus aureus [4]; [9]
  MIC: > 64 µg/mL
Staphylococcus aureus [5]; [10]
  MIC: > 64 µg/mL
[1]
  MNEC: > 1 µg/mL

## COC(=O)[C@@H]1CSCc2c(N)cccc2C(=O)OCC(NC(=O)[C@H](CO)NC(=O)OC(C)(C)C)C(=O)N1 (stereo partly specified)
Micrococcus luteus
  MIC: > 128 µg/mL
[1]
  MNEC: > 100 µg/mL
Neisseria meningitidis
  MIC: > 128 µg/mL

## COC(=O)[C@@H]1CSCc2c(O)cc(O)c(C)c2C(=O)OC[C@@H](NC(=O)OC(C)(C)C)C(=O)N1
Micrococcus luteus
  MIC: 128 µg/mL (≈ 264 µM)
[1]
  MNEC: 1 µg/mL
Neisseria meningitidis
  MIC: 32 µg/mL (≈ 66 µM)

## COC(=O)[C@H]1CSCc2c(O)cc(O)c(C)c2C(=O)OC[C@H](NC(=O)OC(C)(C)C)C(=O)N1
Micrococcus luteus
  MIC: 128 µg/mL (≈ 264 µM)
[1]
  MNEC: 4 µg/mL
Neisseria meningitidis
  MIC: 128 µg/mL (≈ 264 µM)

## COc1cc(O)c2c(c1C)C(=O)O[C@H](CO)CC/C(S)=N/[C@H](c1nc(C)no1)CSC2
[1]
  MNEC: 0.01 µg/mL

## COC(=O)[C@@H]1CSCc2c(O)cccc2C(=O)OCC(NC(=O)[C@H](CO)NC(=O)OC(C)(C)C)C(=O)N1 (stereo partly specified)
Micrococcus luteus
  MIC: 64 µg/mL (≈ 118 µM)
[1]
  MNEC: 0.4 µg/mL
Neisseria meningitidis
  MIC: 32 µg/mL (≈ 59.1 µM)

## COC(=O)[C@@H]1CSCc2c(O)cc(OC)c(C)c2C(=O)OCC(=O)N1
Staphylococcus aureus [4]; [9]
  MIC: > 64 µg/mL
Staphylococcus aureus [5]; [10]
  MIC: > 64 µg/mL
[1]
  MNEC: > 1 µg/mL

## COC(=O)[C@@H]1CSCc2c(O)cc(OC)c(C)c2C(=O)OCCCCCCCCC(=O)N1
[1]
  MNEC: > 1 µg/mL

## COC(=O)[C@@H]1CSCc2c(O)cccc2C(=O)OCC(NC(=O)OC(C)(C)C)C(=O)N1 (stereo partly specified)
Micrococcus luteus
  MIC: > 128 µg/mL
[1]
  MNEC: > 1 µg/mL

## COC(=O)[C@@H]1CSCc2c(O)cc(OC)c(C)c2C(=O)OCCCC(=O)N1
Staphylococcus aureus [4]; [9]
  MIC: 32 µg/mL (≈ 80.5 µM)
Staphylococcus aureus [5]; [10]
  MIC: 64 µg/mL (≈ 161 µM)
[1]
  MNEC: 2 µg/mL

## COc1cc(O)c2c(c1C)C(=O)OCCC/C(S)=N/[C@H](c1nc(C)no1)CSC2
[1]
  MNEC: 0.004 µg/mL

## COC(=O)[C@@H]1CSCc2c(O)cc(O)c(C)c2C(=O)OCC(NC(=O)CCO)C(=O)N1 (stereo partly specified)
Micrococcus luteus
  MIC: 16 µg/mL (≈ 35.1 µM)
Streptococcus pyogenes
  MIC: > 64 µg/mL
[1]
  MNEC: 0.2 µg/mL
Staphylococcus aureus [6]
  MIC: > 64 µg/mL

## COC(=O)[C@@H]1CSCc2c(O)cc(OC)c(C)c2C(=O)OC/C(S)=N/1
Staphylococcus aureus [4]; [9]
  MIC: > 64 µg/mL
Staphylococcus aureus [5]; [10]
  MIC: > 64 µg/mL
[1]
  MNEC: 0.2 µg/mL

## COC(=O)[C@@H]1CSCc2c(O)cc(OC)c(C)c2C(=O)OCCC/C(S)=N/1
Staphylococcus aureus [4]; [9]
  MIC: 2 µg/mL (≈ 4.84 µM)
Staphylococcus aureus [5]; [10]
  MIC: 4 µg/mL (≈ 9.67 µM)
[1]
  MNEC: 0.4 µg/mL

## COC(=O)[C@@H]1CSCc2c(O)cc(OC)c(C)c2C(=O)OCC/C(S)=N/1
[7]
  MIC: 0.5 µg/mL (≈ 1.25 µM)
Streptococcus pyogenes
  MIC: 4 µg/mL (≈ 10 µM)
[8]
  MIC: 8 µg/mL (≈ 20 µM)
Staphylococcus aureus [4]
  MIC: 2 µg/mL (≈ 5.01 µM)
Staphylococcus aureus [4]; [9]
  MIC: 2 µg/mL (≈ 5.01 µM)
Escherichia coli
  MIC: > 64 µg/mL
Staphylococcus aureus [5]
  MIC: 2 µg/mL (≈ 5.01 µM)
Staphylococcus aureus [5]; [10]
  MIC: 2 µg/mL (≈ 5.01 µM)
[1]
  MNEC: 0.05 µg/mL
Enterococcus faecalis
  MIC: 4 µg/mL (≈ 10 µM)

## COc1cc(O)c2c(c1C)C(=O)O[C@H](CO)C/C(S)=N/[C@H](c1nc(C)no1)CSC2
[1]
  MNEC: 0.01 µg/mL

## COC(=O)[C@@H]1CSCc2c(OC)cc(O)c(C)c2C(=O)OCC(NC(=O)OC(C)(C)C)C(=O)N1 (stereo partly specified)
Micrococcus luteus
  MIC: > 128 µg/mL
[1]
  MNEC: > 1 µg/mL
Neisseria meningitidis
  MIC: 128 µg/mL (≈ 257 µM)
